# Measurements as given in ChEMBL document CHEMBL1914430, “Synthesis of some new 1,3,5-trisubstituted pyrazolines bearing benzene sulfonamide as anticancer and anti-inflammatory agents” (Bioorg Med Chem Lett, 2011).
# Experiments:
# Assay type in all cases: functional
# [1] = test system: Rattus norvegicus; assay: Antiinflammatory activity in Wistar rat assessed as inhibition of carrageenan-induced hind paw edema at 20 mg/kg, po administered 30 mins before carrageenan challenge measured after 5 hrs by plethysmometer
# Procedure, shortened: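 Wistar rats of either sex, 150–175 g, fasted 16 h, n = 6 per group. Compound given orally at 20 mg/kg as a suspension in 1% CMC in water (10 mL/kg); controls got vehicle only. After 30 min, 0.1 mL of 1% carrageenan in saline was injected subplantar into the left hind paw. Paw volume was measured by plethysmometer at 0, 3 and 5 h. Inhibition = (1 − Vt/Vc) × 100, reported as mean ± SEM.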
# [2] = test system: SR; assay: Anticancer activity against human SR cells after 48 hrs
# Procedure, shortened: (§1)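 NCI 60-line panel protocol with a 48 h incubation. Per line: GI50 = concentration giving 50% decrease in net cell growth; TGI = total growth inhibition; LC50 = net 50% loss of initial cells. When the level was not reached or was exceeded, the value is given as greater or less than the highest or lowest concentration tested.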
# [3] = test system: HOP-92; assay: Anticancer activity against human HOP92 cells after 48 hrs; settings: HOP-92, 48 h; for CC50: read-out: LC50 (the source's name)
# Procedure, shortened: (§2)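 NCI Drug Evaluation Branch 60-cell-line screen across leukemia, melanoma, lung, colon, CNS, ovarian, renal, prostate and breast panels. The incubation period is 48 h. Parameters are derived from dose–response data: GI50 is the concentration giving 50% decrease in net growth, TGI is total growth inhibition, and LC50 is net 50% loss of initial cells. Values beyond the tested range are reported as greater or less than the maximum or minimum concentration.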
# [4] = test system: NCI-H322M; assay: Anticancer activity against human NCI-H322M cells after 48 hrs; procedure, shortened: as §1
# [5] = test system: NCI-H460; assay: Anticancer activity against human NCI-H460 cells after 48 hrs; settings: NCI-H460, 48 h; procedure, shortened: as §1
# [6] = test system: NCI-H522; assay: Anticancer activity against human NCI-H522 cells after 48 hrs; settings: NCI-H522, 48 h; procedure, shortened: as §1
# [7] = test system: HCT-15; assay: Anticancer activity against human HCT15 cells after 48 hrs; settings: HCT-15, 48 h; for CC50: read-out: LC50 (the source's name); procedure, shortened: as §2
# [8] = test system: KM12; assay: Anticancer activity against human KM12 cells after 48 hrs; settings: KM12, 48 h; procedure, shortened: as §2
# [9] = test system: SW-620; assay: Anticancer activity against human SW620 cells after 48 hrs; settings: SW-620, 48 h; procedure, shortened: as §1
# [10] = test system: SF-295; assay: Anticancer activity against human SF295 cells after 48 hrs; settings: SF-295, 48 h; procedure, shortened: as §1
# [11] = test system: SF-539; assay: Anticancer activity against human SF539 cells after 48 hrs; settings: SF-539, 48 h; procedure, shortened: as §1
# [12] = test system: SNB-19; assay: Anticancer activity against human SNB19 cells after 48 hrs; settings: SNB-19, 48 h; for CC50: read-out: LC50 (the source's name); procedure, shortened: as §1
# [13] = test system: LOX IMVI; assay: Anticancer activity against human LOXIMVI cells after 48 hrs; settings: for CC50: read-out: LC50 (the source's name); procedure, shortened: as §2
# [14] = test system: MDA-MB-435; assay: Anticancer activity against human MDA-MB-435 cells after 48 hrs; settings: MDA-MB-435, 48 h; for CC50: read-out: LC50 (the source's name); procedure, shortened: as §2
# [15] = test system: SK-MEL-28; assay: Anticancer activity against human SK-MEL-28 cells after 48 hrs; settings: SK-MEL-28, 48 h; for CC50: read-out: LC50 (the source's name); procedure, shortened: as §1
# [16] = test system: UACC-257; assay: Anticancer activity against human UACC257 cells after 48 hrs; settings: UACC-257, 48 h
# Procedure, shortened: (§3)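 NCI ~60 human tumour cell line panel with a 48 h incubation. GI50 is the concentration giving a 50% fall in net growth, TGI gives total growth inhibition, and LC50 gives a net 50% loss of initial cells. An effect not reached or exceeded is reported as greater or less than the highest or lowest concentration tested.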
# [17] = test system: UACC-62; assay: Anticancer activity against human UACC62 cells after 48 hrs; settings: UACC-62, 48 h; procedure, shortened: as §3
# [18] = test system: IGROV-1; assay: Anticancer activity against human IGROV1 cells after 48 hrs; settings: IGROV-1, 48 h; procedure, shortened: as §2
# [19] = test system: OVCAR-4; assay: Anticancer activity against human OVCAR4 cells after 48 hrs; settings: OVCAR-4, 48 h; procedure, shortened: as §1
# [20] = test system: NCI/ADR-RES; assay: Anticancer activity against human NCI/ADR-RES cells after 48 hrs; settings: for CC50: read-out: LC50 (the source's name); procedure, shortened: as §1
# [21] = test system: SK-OV-3; assay: Anticancer activity against human SKOV3 cells after 48 hrs; settings: SK-OV-3, 48 h; for CC50: read-out: LC50 (the source's name); procedure, shortened: as §1
# [22] = test system: SN12C; assay: Anticancer activity against human SN12C cells after 48 hrs; procedure, shortened: as §1
# [23] = test system: TK-10; assay: Anticancer activity against human TK10 cells after 48 hrs; settings: TK-10, 48 h; procedure, shortened: as §3
# [24] = test system: PC-3; assay: Anticancer activity against human PC3 cells after 48 hrs; settings: PC-3, 48 h; for CC50: read-out: LC50 (the source's name); procedure, shortened: as §1
# [25] = test system: DU-145; assay: Anticancer activity against human DU145 cells after 48 hrs; settings: DU-145, 48 h; procedure, shortened: as §2
# [26] = test system: MCF7; assay: Anticancer activity against human MCF7 cells after 48 hrs; settings: MCF7, 48 h; procedure, shortened: as §2
# [27] = test system: MDA-MB-231; assay: Anticancer activity against human MDA-MB-231 cells after 48 hrs; settings: MDA-MB-231, 48 h; for CC50: read-out: LC50 (the source's name); procedure, shortened: as §2
# [28] = test system: BT-549; assay: Anticancer activity against human BT549 cells after 48 hrs; settings: BT-549, 48 h; for CC50: read-out: LC50 (the source's name); procedure, shortened: as §2
# [29] = test system: T47D; assay: Anticancer activity against human T47D cells after 48 hrs; settings: for CC50: read-out: LC50 (the source's name); procedure, shortened: as §3
structure (smiles),measurement,setting,value
Cc1cc(O)c(C2=NN(c3ccc(S(N)(=O)=O)cc3)C(c3ccccc3Cl)C2)cc1Cl (configuration not stated),inhibition in vivo at 20 mg/kg,[1],71.4%
same,GI50,[2],2.97 µM
same,LC50 (concentration killing 50% of initial cells),[2],> 100 µM
same,GI50,[3],1.94 µM
same,TGI,[3],6.32 µM
same,CC50,[3],3.12 µM
same,GI50,[4],2.19 µM
same,LC50 (net 50% loss of initial cells),[4],22 µM
same,TGI,[4],5.06 µM
same,GI50,[5],2.16 µM
same,LC50 (50% lethal concentration),[5],8.21 µM
same,TGI,[5],4.21 µM
same,GI50,[6],1.89 µM
same,LC50 (concentration killing 50% of initial cells),[6],8.33 µM
same,TGI,[6],3.97 µM
same,GI50,[7],3.69 µM
same,TGI,[7],16.6 µM
same,CC50,[7],> 100 µM
same,GI50,[8],1.98 µM
same,TGI,[8],3.66 µM
same,GI50,[9],1.97 µM
same,TGI,[9],4.1 µM
same,GI50,[10],1.59 µM
same,LC50 (concentration giving net 50% loss of initial cells),[10],6.34 µM
same,TGI,[10],3.18 µM
same,GI50,[11],1.79 µM
same,LC50 (concentration causing net 50% loss of initial cells),[11],5.9 µM
same,TGI,[11],3.25 µM
same,GI50,[12],3.54 µM
same,TGI,[12],16.3 µM
same,CC50,[12],92.3 µM
same,GI50,[13],1.78 µM
same,TGI,[13],3.21 µM
same,CC50,[13],5.8 µM
same,GI50,[14],1.85 µM
same,TGI,[14],3.92 µM
same,CC50,[14],8.32 µM
same,GI50,[15],3.39 µM
same,TGI,[15],12.3 µM
same,CC50,[15],52.9 µM
same,GI50,[16],11.8 µM
same,LC50,[16],> 100 µM
same,TGI,[16],79.6 µM
same,GI50,[17],3.71 µM
same,LC50,[17],43.4 µM
same,TGI,[17],14.4 µM
same,GI50,[18],2.58 µM
same,LC50 (net 50% loss of initial cells),[18],47.2 µM
same,TGI,[18],14 µM
same,GI50,[19],2.73 µM
same,LC50,[19],40 µM
same,TGI,[19],8.48 µM
same,GI50,[20],2.7 µM
same,TGI,[20],6.85 µM
same,CC50,[20],38.8 µM
same,GI50,[21],3.63 µM
same,TGI,[21],10.4 µM
same,CC50,[21],32.3 µM
same,GI50,[22],2.55 µM
same,LC50,[22],29.4 µM
same,TGI,[22],6.32 µM
same,GI50,[23],2.64 µM
same,LC50,[23],33.9 µM
same,TGI,[23],5.86 µM
same,GI50,[24],1.58 µM
same,TGI,[24],3.32 µM
same,CC50,[24],6.98 µM
same,GI50,[25],2.01 µM
same,LC50 (concentration causing net 50% loss of initial cells),[25],7.35 µM
same,TGI,[25],3.85 µM
same,GI50,[26],1.75 µM
same,LC50,[26],6.35 µM
same,TGI,[26],3.33 µM
same,GI50,[27],2.14 µM
same,TGI,[27],4.52 µM
same,CC50,[27],9.52 µM
same,GI50,[28],2.16 µM
same,TGI,[28],4.74 µM
same,CC50,[28],18.3 µM
same,GI50,[29],2.81 µM
same,TGI,[29],10.3 µM
same,CC50,[29],82.3 µM
Cc1cc(O)c(C2=NN(c3ccc(S(N)(=O)=O)cc3)C(c3ccccc3O)C2)cc1Cl (configuration not stated),inhibition in vivo at 20 mg/kg,[1],59.5%
same,GI50,[2],2.22 µM
same,LC50 (concentration killing 50% of initial cells),[2],> 100 µM
same,TGI,[2],26.7 µM
same,GI50,[3],1.46 µM
same,TGI,[3],6.51 µM
same,CC50,[3],37.8 µM
same,GI50,[4],2.5 µM
same,LC50 (net 50% loss of initial cells),[4],26 µM
same,TGI,[4],7.24 µM
same,GI50,[5],2.06 µM
same,LC50 (50% lethal concentration),[5],9.4 µM
same,TGI,[5],4.48 µM
same,GI50,[6],2.15 µM
same,LC50 (concentration killing 50% of initial cells),[6],28 µM
same,TGI,[6],6.28 µM
same,GI50,[7],3.64 µM
same,TGI,[7],13.4 µM
same,CC50,[7],44.7 µM
same,GI50,[8],1.78 µM
same,LC50 (concentration causing net 50% loss of initial cells),[8],6.82 µM
same,TGI,[8],3.48 µM
same,GI50,[9],1.76 µM
same,TGI,[9],3.59 µM
same,CC50,[9]; read-out: LC50 (the source's name),7.35 µM
same,GI50,[10],1.66 µM
same,LC50 (concentration giving net 50% loss of initial cells),[10],8.09 µM
same,TGI,[10],3.67 µM
same,GI50,[11],1.6 µM
same,LC50 (concentration causing net 50% loss of initial cells),[11],5.69 µM
same,TGI,[11],3.02 µM
same,GI50,[12],4.33 µM
same,TGI,[12],15.2 µM
same,CC50,[12],39.8 µM
same,GI50,[13],1.73 µM
same,TGI,[13],3.19 µM
same,CC50,[13],5.87 µM
same,GI50,[14],2.04 µM
same,TGI,[14],4.49 µM
same,CC50,[14],9.88 µM
same,GI50,[15],4.05 µM
same,TGI,[15],13.5 µM
same,CC50,[15],37.8 µM
same,GI50,[16],6.92 µM
same,LC50,[16],59 µM
same,TGI,[16],22.1 µM
same,GI50,[17],3.54 µM
same,LC50,[17],40.8 µM
same,TGI,[17],15.5 µM
same,GI50,[18],1.63 µM
same,LC50 (net 50% loss of initial cells),[18],37.4 µM
same,TGI,[18],11.2 µM
same,GI50,[19],3.9 µM
same,LC50,[19],51.8 µM
same,TGI,[19],16 µM
same,GI50,[20],3.61 µM
same,TGI,[20],14.1 µM
same,CC50,[20],54.1 µM
same,GI50,[21],4.41 µM
same,TGI,[21],14.9 µM
same,CC50,[21],38.6 µM
same,GI50,[22],4.08 µM
same,LC50,[22],43.1 µM
same,TGI,[22],15.3 µM
same,GI50,[23],3.3 µM
same,LC50,[23],27.2 µM
same,TGI,[23],6.85 µM
same,GI50,[24],1.33 µM
same,TGI,[24],3.52 µM
same,CC50,[24],9.33 µM
same,GI50,[25],2.41 µM
same,LC50 (concentration causing net 50% loss of initial cells),[25],10.6 µM
same,TGI,[25],4.95 µM
same,GI50,[26],2.66 µM
same,LC50,[26],49.5 µM
same,TGI,[26],9.77 µM
same,GI50,[27],2.3 µM
same,TGI,[27],6.69 µM
same,CC50,[27],29.5 µM
same,GI50,[28],2.47 µM
same,TGI,[28],8.18 µM
same,CC50,[28],58.7 µM
same,GI50,[29],3.18 µM
same,TGI,[29],14.6 µM
same,CC50,[29],64.9 µM
